Assay results: PubChem BioAssay AID743337 (The Scripps Research Institute Molecular Screening Center, 2014)
Activity calls are given as the source filed them.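 How the source made its calls: active means IC50 of 10 µM or lower; inactive means IC50 above 10 µM.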

molecular target: Disintegrin and metalloproteinase domain-containing protein 17 (Homo sapiens) (UniProt P78536); test: concentration-dependent inhibition of human ADAM17 – biochemical, QFRET peptide cleavage, IC50, ADAM17 exosite inhibitor project, late-stage follow-up (AID 743337); conditions: recombinant ADAM17, QFRET peptide cleavage, fluorescence 3 h
How it was run: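 Material: ADAM17 metalloprotease enzyme, cell-free biochemical assay; Medium: 50 mM HEPES buffer pH 7.5 with 0.01% Brij; Incubation: 30 min preincubation plus 3 h reaction, 25 °C; Measured by: fluorescence, ex 359 nm, em 460 nm; Measure: IC50 from four-parameter sigmoidal dose-response fit; Benchmarks: 1 µM marimastat and DMSO; Repeats: triplicate series.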

Sequence of Disintegrin and metalloproteinase domain-containing protein 17 (Homo sapiens) (P78536 215-824 limits assumed): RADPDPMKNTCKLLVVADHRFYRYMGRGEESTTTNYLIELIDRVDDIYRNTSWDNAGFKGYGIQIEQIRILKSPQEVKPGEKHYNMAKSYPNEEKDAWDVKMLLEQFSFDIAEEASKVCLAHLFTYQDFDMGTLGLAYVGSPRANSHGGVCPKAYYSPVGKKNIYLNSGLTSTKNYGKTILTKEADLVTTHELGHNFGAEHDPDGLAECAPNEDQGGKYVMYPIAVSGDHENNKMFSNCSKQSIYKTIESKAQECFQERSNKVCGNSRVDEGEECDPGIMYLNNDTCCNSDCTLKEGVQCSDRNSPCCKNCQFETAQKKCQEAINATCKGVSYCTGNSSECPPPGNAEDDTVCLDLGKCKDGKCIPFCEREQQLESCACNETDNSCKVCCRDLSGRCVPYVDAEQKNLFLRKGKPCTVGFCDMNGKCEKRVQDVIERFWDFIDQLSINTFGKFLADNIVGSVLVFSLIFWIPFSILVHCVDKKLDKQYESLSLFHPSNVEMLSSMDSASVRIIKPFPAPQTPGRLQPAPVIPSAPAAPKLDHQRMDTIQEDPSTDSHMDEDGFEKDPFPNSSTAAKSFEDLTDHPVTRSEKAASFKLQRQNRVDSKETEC

Structure (SMILES) | IC50
COc1ccc(-c2ccc(-c3noc(-c4cccc(OC)c4)n3)c(OC)n2)cc1 | > 69.5 µM (inactive)
O=C(Nc1ccc(OCC(F)(F)C(F)(F)F)c(C(F)(F)F)c1)c1ccc(Br)cc1 | > 69.5 µM (inactive)
O=S(=O)(NCC(Nc1ccc(Cl)cc1)c1ccccc1)c1ccc(Cl)cc1 (centres undefined) | > 69.5 µM (inactive)
O=C(Nc1ccc(OCC(F)(F)C(F)F)c(C(F)(F)F)c1)c1ccc(Cl)cc1 | > 69.5 µM (inactive)
COc1ccc2nc(SCC(=O)Nc3ccc(S(=O)(=O)N4CCCC4)cc3)c(C#N)cc2c1 | > 69.5 µM (inactive)
C=C(C)COc1ccc(-c2[nH]ncc2Oc2ccc(OC)cc2)c(O)c1 | > 69.5 µM (inactive)
O=S(=O)(NCC(Nc1ccc(Cl)cc1)c1ccccc1)c1ccccc1 (centres undefined) | > 69.5 µM (inactive)
CCCOC(=O)c1ccc(Oc2cn[nH]c2-c2ccc(OCC)cc2O)cc1 | > 69.5 µM (inactive)
Cc1csc(-c2cnn(-c3ccccc3)c2NC(=O)c2ccc(C(F)(F)F)cc2)n1 | > 69.5 µM (inactive)
C=C(C)COc1ccc(-c2[nH]ncc2Oc2cccc(OC)c2)c(O)c1 | > 69.5 µM (inactive)
O=C(Nc1ccc(OCC(F)(F)C(F)(F)F)c(C(F)(F)F)c1)c1ccc(F)cc1 | > 69.5 µM (inactive)
Cc1ccc(OCC(O)Cn2c3ccccc3c3ccccc32)cc1 (centres undefined) | > 69.5 µM (inactive)
Oc1cc2c(cc1C(c1ccc(Cl)c(Cl)c1)N1CCCC1)OCO2 (centres undefined) | inactive

Continued, values first:

IC50 | Structure (SMILES)
> 69.5 µM (inactive) | COc1cccc(C(=O)NNC(=O)C(=O)Nc2ccc(C)c(Cl)c2)c1
> 69.5 µM (inactive) | C=C(C)COc1ccc(-c2n[nH]c(C)c2Oc2ccccc2OC)c(O)c1
> 69.5 µM (inactive) | Cc1ccc(S(=O)(=O)Nc2ccc(Cl)cc2)cc1NC(=O)c1cc2c(s1)CCCC2
7.83 µM | CCOc1ccc(NC(=O)CC2SC(=O)N(c3ccccc3)C2=O)cc1 (centres undefined)
inactive | Cc1ccc(CC2(c3ccccc3)NC(=O)NC2=O)cc1 (centres undefined)
> 69.5 µM (inactive) | CS(=O)(=O)N(CC(=O)Nc1ccccc1Sc1ccccc1)c1cccc(Br)c1
3.76 µM | O=C1NC(=O)C(Cc2ccc(Cl)cc2)(c2ccccc2)N1 (centres undefined)
inactive | O=C(O)CCC(=O)c1c[nH]c2ccccc12
> 69.5 µM (inactive) | O=C(CN(Cc1cccs1)S(=O)(=O)c1ccc(S(=O)(=O)NC2CCCCC2)cc1)Nc1ccccc1
> 69.5 µM (inactive) | COc1ccccc1NS(=O)(=O)c1cccc(NC(=O)Nc2ccc(Cl)cc2)c1
> 69.5 µM (inactive) | CCCCN(Cc1ccccc1)S(=O)(=O)c1cc(Br)cc2c1N(C(C)=O)C(C)C2 (centres undefined)
